Most compounds without a hit are left out; they make up all but 2% or so of the library.
NR2E3 ag-1 – agonists of human NR2E3 nuclear receptor; 0.35% of 360,000 active; AID 602229; Q9Y5X4; CHO-S Gal4-NCOR/VP16-NR2E3 two-hybrid, luciferase; inhibition of corepressor binding, % at 3.98 µM;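 active = inhibition above the mean of all tested compounds plus 3 SD, cut at about 70% in these data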;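 also: higher means lower luciferase signal from less NR2E3 corepressor binding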
Target sequence (Q9Y5X4 whole entry, looked up, the tested form may be a part): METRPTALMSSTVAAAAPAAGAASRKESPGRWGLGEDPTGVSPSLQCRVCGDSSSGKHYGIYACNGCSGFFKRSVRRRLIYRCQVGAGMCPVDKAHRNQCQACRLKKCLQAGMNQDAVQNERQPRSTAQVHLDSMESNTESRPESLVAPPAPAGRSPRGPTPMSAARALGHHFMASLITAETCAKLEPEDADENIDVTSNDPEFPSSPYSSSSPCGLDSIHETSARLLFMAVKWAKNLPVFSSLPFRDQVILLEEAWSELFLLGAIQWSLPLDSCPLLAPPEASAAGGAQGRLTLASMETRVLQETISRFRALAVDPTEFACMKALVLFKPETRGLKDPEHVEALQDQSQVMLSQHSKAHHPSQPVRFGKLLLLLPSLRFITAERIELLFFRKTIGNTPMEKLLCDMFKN
Rev-erbA mod – modulates human Rev-erb alpha binding to DNA. 0.79% of 370,000 active. AID 1259318. P20393. Rev-erbα–FITC-DNA binding, fluorescence polarization, 90 min. activity, % at 10 µM;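 active = activity above about 14%, limit read from the data; passing the limit was not always enough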
PG9 binder – small molecules binding HIV-1 gp120 antibody PG9 | inhibition, % at 6.7 µM | TR-FRET gp120-PG9 antibody binding | 0.43% of 360,000 active; in the data active = inhibition above about 8.5%
Neddylation inh – cullin neddylation inhibition | P61081+Q13564 | TR-FRET cullin neddylation, biochemical | calls only at 25 µM | 0.58% of 360,000 active | AID 651699; in the data active = inhibition above about 36%
NR2E3 ag-2 – NR2E3 (human) agonism; Q9Y5X4; GST-NR2E3/biotin-RetCOR TR-FRET, 1536-well; inhibition of corepressor binding, % at 4.78 µM; 0.12% of 320,000 active; AID 2300;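 active = percent inhibition above the cutoff of mean plus 3 SD of all tested compounds, set per screening campaign, cut at about 20% in these data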
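Test system – NR2E3–RetCOR corepressor complex · Quantity – NR2E3 fusion 1.35 nM · Buffer or medium – Tris pH 7.5 · Incubation – Compound–protein incubation for 5 h at 4 °C · Technique – TR-FRET, Eu(K)-anti-GST donor, streptavidin-D2 acceptor, ex 340, em 617/671 nm · Evaluation – percent inhibition of 671/617 nm emission ratio versus biotin and DMSO controls · Plate – 1536-well format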
Rev-erbA confirm – Rev-erb alpha (human) modulation, hit confirmation. shares compounds with Rev-erbA mod. Rev-erb alpha FITC-DNA binding, fluorescence polarization, 90 min. activation, % at 25 µM. 61% of 3,000 active;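 active = activation at or above a set limit, or at least 3 SD above the negative control mean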
RORg DNA counter – counter-screen for Rev-erb alpha modulators: RORgamma DNA binding | shares compounds with Rev-erbA mod | purified RORgamma protein-FITC-DNA binding, fluorescence polarization | IC50, µM | 8% of 910 active | AID 1259320;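 active = Compounds whose fitted half-maximal concentration for disrupting protein-DNA binding is below 10 micromolar; the record names Rev-erb in its text, so the target is in doubt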
Of the large screens only hits and unclear results are named; the others gave an inactive call (follow-up assays come after a bar, where shown).

Cn1nnnc1Sc1ncnc2scc(-c3ccc(C(F)(F)F)cc3)c12	none
O=C(Cn1cc(C(F)(F)F)cc(Cl)c1=O)NCc1ccc(Cl)cc1Cl	Rev-erbA mod 38.8 | Rev-erbA confirm 55.8 | RORg DNA counter inactive
O=C(Nc1ccccc1C(F)(F)F)OCCN1C(=O)CCC12CCC(c1ccccc1)CC2 (stereo not given)	Rev-erbA mod 26.5 (no result: NR2E3 ag-1, PG9 binder, Neddylation inh, NR2E3 ag-2) | Rev-erbA confirm 28.3 | RORg DNA counter inactive
COc1ccc(C(=O)N=C2SC3CS(=O)(=O)CC3N2c2ccc(N(C)C)cc2)cc1OC (stereo not given)	Rev-erbA mod 53 | Rev-erbA confirm inactive
Cc1ccc(NC(=O)c2cc(S(=O)(=O)N3CCCCC3)c[nH]2)cc1C	none
CCCCC(CC)COC(=O)c1ccc(Nc2nc(Nc3ccc(C(=O)OCC(CC)CCCC)cc3)nc(Nc3ccc(C(=O)OCC(CC)CCCC)cc3)n2)cc1 (stereo not given)	none (no result: NR2E3 ag-1, PG9 binder, Neddylation inh, NR2E3 ag-2)
O=[N+]([O-])c1cccc(OC[C@@H](O)CN2CCC(C(O)(c3ccccc3)c3ccccc3)CC2)c1	none (no result: NR2E3 ag-1, PG9 binder, Neddylation inh, NR2E3 ag-2)
CSc1nc(N)c2c(C)c(C)sc2n1	none
Cc1cc(/C=N/NC(=O)C(O)(c2ccccc2)c2ccccc2)c(C)n1-c1cccc(C(=O)O)c1	none
Cc1cc(N2C(=O)C(O)=C(C(=O)c3ccc(C)o3)C2c2cccc(Oc3ccccc3)c2)no1 (stereo not given)	none
COc1ccc(/C=N/NC(=O)c2cc(-c3ccc(C)cc3C)nc3ccccc23)cc1COC(C)=O	none (not shown: Neddylation inh)
CC(=O)c1ccc(N2CCN(C(=O)/C=C/c3ccc(S(=O)(=O)N4CCOCC4)cc3)CC2)cc1	none
COc1cccc(OCc2nc3ccccc3[nH]2)c1	none
C=CC[C@@H]1NN2C(=O)[C@@H](CCc3ccccc3)[C@@H]3c4ccccc4C=NN3[C@@H]2c2ccccc21	none (no result: NR2E3 ag-1, PG9 binder, Neddylation inh, NR2E3 ag-2)
COc1ccccc1Cc1c(-c2cccc(Cl)c2)nc2c(C)cc(Br)cn12	Rev-erbA mod 22.3 (no result: NR2E3 ag-2) | Rev-erbA confirm 10.8
O=C(Cn1c(=O)n(CC2CCCO2)c(=O)c2ccccc21)c1ccc(Cl)c(Cl)c1 (stereo not given)	Rev-erbA mod 27.4 | Rev-erbA confirm 23.6
N#C/C(=N/Nc1ccc([N+](=O)[O-])cc1)C(=N)N1CCCCC1	Rev-erbA mod 28.4 (no result: NR2E3 ag-2) | Rev-erbA confirm 20.3
CN1CCN(CCCNC(=O)c2ccc(Cn3c(=S)[nH]c4ccc(Br)cc4c3=O)cc2)CC1	none
COc1ccccc1NS(=O)(=O)c1ccc2oc(SCc3ccc(F)cc3)nc2c1	none
CC(C)N1CCC1(C)C(=O)Nc1cccc(C#N)c1 (stereo not given)	none (no result: NR2E3 ag-2)
Clc1ccc(Nc2nc3ccccc3n3nnnc23)cc1	Rev-erbA mod 33 | Rev-erbA confirm 18
Cc1cc(Br)c2nc(-c3cccc(Br)c3)c(Cc3cccc(Cl)c3)n2c1	Rev-erbA mod 18.1 (no result: NR2E3 ag-1, Neddylation inh, NR2E3 ag-2) | Rev-erbA confirm inactive
COc1ccc(CC(=O)OCc2cc3cccc(C)c3[nH]c2=O)cc1	none (no result: PG9 binder)
COc1ccc(-n2nc(C(=O)NCC(=O)Nc3cccc(Cl)c3)c3ccccc3c2=O)cc1	Rev-erbA mod 82 | Rev-erbA confirm 39 | RORg DNA counter inactive
Cn1nnnc1Sc1ncnc2scc(-c3cccc(C(F)(F)F)c3)c12	none (no result: NR2E3 ag-2)
O=C(CSc1ncnc2c1oc1ccccc12)Nc1ccc2c(c1)OCCO2	Rev-erbA mod 676 | Rev-erbA confirm 569 | RORg DNA counter inactive
N#C/C(=N\Nc1ccc([N+](=O)[O-])cc1)C(N)=S	Rev-erbA mod 35.4 | Rev-erbA confirm 29.2
COc1cc(/C=N/NC(=O)c2c(C)nc3ccc(Cl)cn23)cc(OC)c1OC	Rev-erbA mod 50 (no result: NR2E3 ag-2) | Rev-erbA confirm 47 | RORg DNA counter inactive
CCOC(=O)c1nn(-c2ccc(F)cc2)c(=O)cc1OCC(=O)Nc1ccc(OCC)cc1	Rev-erbA mod 19 | Rev-erbA confirm inactive
COc1cccc(CN2CCC2(C)C(=O)NCc2cccc(C(F)(F)F)c2)c1OC (stereo not given)	none (no result: NR2E3 ag-2)
CCOC(=O)c1oc2cc(C)cc(C)c2c1C	none
Cc1ccc(N2C(N)=C(C#N)C(c3cccnc3)C3=C2CCCC3=O)cc1 (stereo not given)	none
O=C(CSc1ncnc2c1oc1ccccc12)Nc1nccs1	Rev-erbA mod 32 | Rev-erbA confirm 25
CCOC(=O)CSC1=C(C#N)C(c2ccc(Cl)cc2)CC(=O)N1 (stereo not given)	none
Nc1ncnc2c1ncn2[C@@H]1O[C@H](C(=O)N2CCC[C@@H]2C(=O)OCc2ccccc2)[C@@H](O)[C@H]1O	none (no result: NR2E3 ag-2)
CC(NC(=O)c1ccc(-c2cc(C(F)(F)F)ccc2Cl)o1)c1ccccc1 (stereo not given)	Rev-erbA mod 30 | Rev-erbA confirm 45 | RORg DNA counter 0.78
CC(C)c1cc(=O)oc2c3c4c(cc12)CCCN4CCC3	none (not shown: Neddylation inh)
COc1cccc(N2CCN(CC(=O)NCc3ccco3)CC2)c1	none (no result: NR2E3 ag-1, PG9 binder, Neddylation inh, NR2E3 ag-2)
COc1ccccc1CNc1nc(NC(C)C)nc2cc(-c3ccccc3)sc12	none (no result: NR2E3 ag-2)
Cc1ccc(C)c(N2CCN(S(=O)(=O)c3ccc(-c4ccc(=O)[nH]n4)o3)CC2)c1	Rev-erbA mod 33 | Rev-erbA confirm inactive
CCN1CCN(C(=O)c2cc(COc3ccc4ncccc4c3)on2)CC1	none
O=C(NCCc1ccccc1)c1ccc2c(c1)S(=O)(=O)c1cc(Cl)ccc1C2=O	Rev-erbA mod 68 | Rev-erbA confirm 63 | RORg DNA counter inactive
COc1ccc(-c2cc(C(=O)OCC(=O)c3c(N)n(C)c(=O)n(C)c3=O)c3ccccc3n2)cc1	Rev-erbA mod 30 | Rev-erbA confirm 19
COc1ccc2[nH]c(C(=O)Nc3ccc(C)c(F)c3)cc2c1	Rev-erbA mod 48.8 | Rev-erbA confirm 43.6 | RORg DNA counter 1.48
COC(=O)c1ccc(NC(=O)c2cn(-c3ccccc3)nc2-c2ccncc2)cc1	Rev-erbA mod 289 | Rev-erbA confirm 254 | RORg DNA counter inactive
Cc1nn(-c2ccc(Cl)c(Cl)c2)c(=O)c2ccccc12	Rev-erbA mod 48 | Rev-erbA confirm 41 | RORg DNA counter inactive
CCOC(=O)Nc1ccc2c(COC(=O)CNS(=O)(=O)c3ccc(NC(C)=O)cc3)cc(=O)oc2c1	Rev-erbA mod 54.5 | Rev-erbA confirm 34.7 | RORg DNA counter inactive
O=c1oc2c3c4c(cc2c(C(F)(F)F)c1CCN1CCOCC1)CCCN4CCC3	Rev-erbA mod 52 | Rev-erbA confirm 63 | RORg DNA counter inactive
COc1ccccc1N1C(=O)c2cccc3c(N(C)CCO)ccc(c23)C1=O	Rev-erbA mod 29.9 | Rev-erbA confirm 36.7 | RORg DNA counter inactive
Cc1cc(NC(=O)CSc2nc3c(C)ccc(C)c3cc2C#N)no1	Rev-erbA mod 75 | Rev-erbA confirm 36 | RORg DNA counter inactive
O=C(c1cc(-c2ccccc2Cl)nc2ccc(Br)cc12)N1CCN(c2ccccn2)CC1	Rev-erbA mod 19 | Rev-erbA confirm inactive
O=c1c2c(C(F)(F)F)cc(C(F)(F)F)nc2[nH]n1-c1ccccc1	none
COC(=O)NNC(=O)COc1ccc2ccccc2c1Br	none
CC(=O)Nc1ccc(S(=O)(=O)Nc2nc3ccccc3nc2Nc2ccc3ccccc3c2)cc1	none (not shown: Neddylation inh)
CC(C)(C)n1c(O)c2n(c1=O)Cc1ccccc1N=C2c1ccccc1	none (no result: NR2E3 ag-2)
COc1ccc(-c2ccc(SCC(=O)NC3CCCCC3)nn2)cc1	none
